Results published in ChEMBL document CHEMBL2440109, “Synthesis and antimycobacterial activity of isoniazid derivatives from renewable fatty acids” (2013).
In brackets after ≈: the same amount, converted by molar mass.

tested on: Mycobacterium tuberculosis; test: Antimycobacterial activity against Mycobacterium tuberculosis H37Rv ATCC 27294 after 7 days by REMA assay; assay type: functional; conditions: H37Rv ATCC 27294, 168 h
Method in brief: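 MIC by resazurin microtiter assay. Bacteria suspended in sterile water with glass beads, vortexed, turbidity set to McFarland tube 1 (3.2 × 10^6 CFU/mL), then diluted 1:20 in Middlebrook 7H9. Compounds in DMSO, two-fold serial dilutions (100.0-3.2 µg/mL) in 7H9 with 10% OADC. Incubated 37 °C for 7 days, resazurin added, further 2 days at 37 °C. MIC read from colour change.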

Point of comparison: CCCCC/C=C\C/C=C\CCCCCCCC(=O)NNC(=O)c1ccncc1, MIC 0.125 µg/mL (≈ 0.313 µM). Against it:
- CCCCCCCCCCCCCCCC(=O)NNC(=O)c1ccncc1 — 8.3-fold lower, 0.015 µg/mL (≈ 0.0399 µM)
- CCCCCCCCCCCCCCCCCC(=O)NNC(=O)c1ccncc1 — 4.2-fold lower, 0.03 µg/mL (≈ 0.0743 µM)
- CCCCCCCC/C=C\CCCCCCCC(=O)NNC(=O)c1ccncc1 — 8.3-fold lower, 0.015 µg/mL (≈ 0.0374 µM)
- CCCCCCCC/C=C/CCCCCCCC(=O)NNC(=O)c1ccncc1 — 4.2-fold lower, 0.03 µg/mL (≈ 0.0747 µM)
- CCCCCC[C@@H](O)C/C=C\CCCCCCCC(=O)NNC(=O)c1ccncc1 — 4.2-fold lower, 0.03 µg/mL (≈ 0.0718 µM)
- CC/C=C\C/C=C\C/C=C\CCCCCCCC(=O)NNC(=O)c1ccncc1 — 2.1-fold lower, 0.06 µg/mL (≈ 0.151 µM)
- NNC(=O)c1ccncc1 [ISONIAZID] — 2.1-fold lower, 0.06 µg/mL (≈ 0.438 µM)
- CCCCCCCC/C=C\CCCCCCCC(=O)O [OLEIC ACID] — 800-fold higher, 100 µg/mL (≈ 354 µM)
- CCCCCCCC/C=C\CCCCCCCC(=O)NN [OLEOHYDRAZIDE] — 400-fold higher, 50 µg/mL (≈ 169 µM)
- CO[C@H]1/C=C/O[C@@]2(C)Oc3c(C)c(O)c4c(O)c(c(/C=N/N5CCN(C)CC5)c(O)c4c3C2=O)NC(=O)/C(C)=C\C=C\[C@H](C)[C@H](O)[C@@H](C)[C@@H](O)[C@@H](C)[C@H](OC(C)=O)[C@@H]1C [RIFAMPIN] — 4.2-fold lower, 0.03 µg/mL (≈ 0.0365 µM)
